Assay: Toxicity liver stage against HepG2, at 10uM
Format: cell-based
Design: test concentration 10 uM, cell line HepG2-A16-CD81EGFP
Conditions: human, HepG2-A16-CD81EGFP cells; read-out: INHIBITION
Procedure, shortened: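 Uninfected HepG2-A16-CD81EGFP cells, 3 × 10^3 per well, 1536-well, plated on prespotted compound at 10 μM final, parasite-free screening media added to match infected plates; puromycin 10 μM positive, DMSO 0.5% negative; run in parallel with 48 h PbLuc assay at 37 °C, 5% CO2; viability by CellTiter-Glo luminescence, normalized to controls.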

| SMILES | cytotoxicity at 10 µM |
| --- | --- |
| Cc1cccc(COc2ccc(C(C)NC(=O)CNC(N)=O)cc2)c1 (stereo not given) | -20.9% |
| Fc1cnc(N2CCCC3(CN(Cc4ccccc4)CCO3)C2)nc1 (stereo not given) | 12.4% |
| CSCC(CCO)NC(=O)Nc1cc(F)ccc1C (stereo not given) | -1.8% |
| CCNC(=O)Nc1cccc(F)c1C(=O)NC1CCCC1 | 5.69% |
| NC(=O)C1=NC2=NS(=O)(=O)c3ccccc3N2N1Cc1ccc(Cl)cc1 | 1.75% |
| CCn1cncc1-c1nc2c([nH]1)CC(C)(C)CNC2=O | 7.51% |
| O=C(NC1CC1)C1CCCN(c2cccc(C(F)(F)F)n2)C1 (stereo not given) | 2.43% |
| O=C(Cn1c(=O)oc2ccccc21)NCC(O)c1ccc2c(c1)CCO2 (stereo not given) | -6.81% |
| Cc1nc(O)cc(CN2CC=C(c3cnn(-c4ccccc4)c3)CC2)n1 | -10.5% |
| Cc1n[nH]c(C)c1Sc1ccccc1NC(=O)N1CCOCC1 | 4.63% |
| COc1ccc(Cl)cc1-n1c(COC(C)C)n[nH]c1=O | -7.5% |
| COCC(=O)N1CC2=CC(C)(C)COc3ccc(OC)c(c32)C1 | -2.59% |
| CN(C)CCNC(=O)[C@H]1C[C@H]2CN(c3ncccn3)C[C@H]2N1C | 9.52% |
| Cc1cc(-c2ccc(C(C)N3CCOCC3)cc2)cnc1N (stereo not given) | -2.36% |
| O[C@@H]1CN(Cc2cc(Cl)cc3cccnc23)C[C@@H]1O | 0.342% |
| Cc1cnc(C(=O)N2CCC(COCc3ccccc3)C2)cn1 (stereo not given) | 7.54% |
| O=C(Cc1ccsc1)N1C[C@@H]2OCCN(CC3CC3)[C@@H]2C1 | 10.1% |
| CC(C)CN1C[C@@H]2C[C@H](C(=O)NC3CCC3)[C@H](C1)O2 | 2.37% |
| CC(C)(NC(=O)Cc1ccccc1F)C(C)(C)C(=O)O | -9.1% |
| Cc1cccc2[nH]c(C3CCN(C(=O)c4cccnn4)CC3)nc12 | 11.2% |
| COc1cc(N2CCCC3(CCN(c4cccnc4)C3=O)C2)ncn1 (stereo not given) | -103% |
| COc1ccc(C)cc1CN(C)Cc1nc2c(cnn2C)c(=O)[nH]1 | -5.33% |
| CC1(C)CC1C(=O)NS(=O)(=O)Cc1cc(-c2ccccc2)no1 (stereo not given) | -11% |

| SMILES | cytotoxicity at 10 µM |
| --- | --- |
| CC(C)N1C(=O)CO[C@H]2CCN(C(=O)c3ccc4c(c3)CCC4)CC[C@@H]21 | 3.79% |
| c1cc2c(cc1-n1nc(C3CC3)nc1-c1csnn1)OCCO2 | 9.46% |
| Cc1cc(N2CCC(NC(C)Cc3ccsc3)CC2)nc(C)n1 (stereo not given) | -7.73% |
| CS(=O)(=O)CCN1CCN(c2ccc(Cl)cn2)CC1 | 4.13% |
| Cn1cc(C[C@H]2[C@H](O)CCN2CC2CCOCC2)cn1 | -65.7% |
| CC(C)N1CCC(c2nccnc2Nc2cnccn2)CC1 | 1.44% |
| COc1ccc(-c2noc(CN3CCc4cncnc4C3)n2)cc1 | -0.215% |
| CC(NCc1ccccc1O)c1ccc(-n2ccnc2)cc1 (stereo not given) | -46.9% |
| Cc1noc(CNC(=O)c2ccccc2-n2cc(CN)cn2)n1 | -19.6% |
| Cc1cccc(-c2nc(CN3CCOCS3(=O)=O)c(C)o2)c1 | 2.01% |
| CN(C)c1cc(CNC(=O)Nc2nnc(C3CC3)s2)ccn1 | -10.8% |
| CNC(=O)c1cnc(C=Cc2cc(OC)c3c(c2)OCCO3)s1 | 12.9% |
| CC(C)N(C(=O)Cn1nnnc1CCc1ccccc1)C(C)C | 7.1% |
| O=C(Cc1ccc(F)cc1)NCc1ccc(C(=O)O)o1 | -8.06% |
| COc1ccc(-c2cccc(-c3ccn(CCCN(C)C)n3)c2)nn1 | -1.01% |
| O=C1CC(c2ccc(CO)o2)c2cnn(Cc3ccco3)c2N1 (stereo not given) | 2.77% |
| CN(C(=O)c1ccncc1F)c1ccccc1S(C)(=O)=O | 2.23% |
| O=c1[nH]c(CN2CCN(CC(F)(F)F)CC2)nc2ccccc12 | 10.2% |
| CCc1nnc(SCC(=O)N2C[C@H]3CC[C@@H](C2)N(CC=C(C)C)C3)[nH]1 | -6.18% |
| CCn1c(N)nc2cc(C(=O)N3Cc4ccccc4C3)cnc21 | -8.51% |
| O=c1c2ccccc2nc2n1C(CSc1ccc(Cl)cc1)CN2 (stereo not given) | 9.38% |
| Cc1cc(C)n(C2CN(CC(=O)N(C)Cc3ccsc3)C2)n1 | -0.912% |

From ChEMBL document CHEMBL4513216, “Probing the Open Global Health Chemical Diversity Library for Multistage-Active Starting Points for Next-Generation Antimalarials” (ACS Infect Dis, 2020)
